Experimental findings from the EternaBench riboswitch data are described below.

For the data set, the system named is MS2 coat protein. Briefly: apparent Kd, MS2 coat protein; higher = weaker binding; RNA-MaP array; FMN 200 µM where present. Summed up:
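On Illumina sequencing-chip clusters, designs were transcribed by stalled E. coli RNA polymerase and titrated with SNAP-549-labelled MS2 coat protein (0.7 or 1.5 nM, doubling to 3 µM), without and then with constant ligand, in 100 mM Tris-HCl pH 7.5, 80 mM KCl, 4 mM MgCl2, BSA, DTT, yeast tRNA and Tween-20. Apparent Kd is the median of filtered per-cluster curve fits to green signal normalised to red-channel RNA signal and control-cluster median Fmax.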

Where [1] appears, read: designed as: ON switch for flavin mononucleotide, no ligand.
Where [2] appears, read: ligand present: flavin mononucleotide, designed as: ON switch for flavin mononucleotide.
[3] abbreviates: designed as: OFF switch for flavin mononucleotide, no ligand.
Where [4] appears, read: ligand present: flavin mononucleotide, designed as: OFF switch for flavin mononucleotide.

For “UUACUCAUGUAAGGAUAUGCAGCCGUUUCGGUUGCAGAAGGUACUAUAAUACAUGAGGAUCACCCAUGUCUUUUUAAUUUAGAC”, the “apparent Kd” value by setting is: under setting [1], 78.4 nM; under setting [2], 39.6 nM.

Take “AGAAACUACGAGAAGGACAUGUGGUCCUUCGAAAACAUGAGGAUCACCCAUGUAGGAUAUCGUAGUUUCAGGAUCGUGAGAUCA”: the “apparent Kd” value is, setting by setting: under setting [3], 18.2 nM; under setting [4], 4.37 nM.

Take “GUACUGUAGUGAGGAUAUACGAGUGCGAUAGCACGGCGAUCCAAUUAUACAUGAGGAUCACCCAUGUAGAAGGCACUUCAGUAC”: the “apparent Kd” value by setting is: under setting [3], 9.04 nM; under setting [4], 41 nM.

On to “GUAACAUGAGGAUCACCCAUGUAUAGAACACUCAAUAGAUCUGAGGAUAUAGUAGAAUUUACAUACUAGAAGGCAGUGGGUACA”, for which the “apparent Kd” value is 55.2 nM under setting [1] and 29.6 nM under setting [2].

Take “AAUAAACUCACAGGAUAUAGCAGAGGUCGCGUGUACUUACAGGCGACGAUGCUAGAAGGGUGACCACAUGAGGAUCACCCAUGU”: the “apparent Kd” value is, setting by setting: under setting [1], 961 nM; under setting [2], 153 nM.

“UUAGGACGAAACAUGAGGAUCACCCAUGUGUUAUAAUUAAUAUAGGAUAUGUUUAUACUUUUUGGGCAGAAGGAUGAUAUUGCU”: the “apparent Kd” value by setting is: under setting [1], 19.8 nM; under setting [2], 16.8 nM.

As for “UUGGACGUCGUAGGAUAUGUAGGAUAUUCCUACAUGAGGAUCACCCAUGUUGACAUGGAAGAAGGACAGAAGGAUGAUGUCCAU”, the “apparent Kd” value by setting is: under setting [1], 414 nM; under setting [2], 5.34 nM.

Turning to “CUGAGCUGAGGAUAUACAUGAGGAUCACCCAUGUUUUGUAGUUAGUGAAGAAGUAGUUGUAGAAGGCAGUUCGG”, the “apparent Kd” value by setting is: under setting [3], 51.3 nM; under setting [4], 255 nM.

On to “ACAUGAGGAUCACCCAUGUUCACAUAGGAUAUUGAUUAUAUUGGUUUAAGAAUAGUAAUUAACCUCAAGAAGGAUGCCUGAUCU”, for which the “apparent Kd” value is 14.9 nM under setting [1] and 12 nM under setting [2].

For “AUACAUGAGGAUCACCCAUGUUACUGGGUCUAUAUAGAACGUAGAAGGAUGAUAUUAUAAAUAUCAUAGGAUAUACUAUAUUGU”, the “apparent Kd” value is, setting by setting: under setting [3], 32.7 nM; under setting [4], 32 nM.

Take “GCGCGUUGAGGAUAUACGAACAUGUCGCCAGAUGUCAUGGUACAUGAGGAUCACCCAUGUAGAAGGUGGUGCGC”: the “apparent Kd” value reads like this: under setting [3], 208 nM; under setting [4], 352 nM.

With “GCAACGCCUGACAUGAGGAUCACCCAUGUUAGAUUGUUAUGUCAGGAUAUUGUCGCGAAACGUGAUGAGAAGGGAUAUGUUGCU”, the “apparent Kd” value came to 815 nM under setting [1] and 53.9 nM under setting [2].

With “GACUGAUUGUAGAAGGUACUUAAUAAUAUUUAAUAACUCAUGUGACAUGAGGAUCACCCAUGUAGUAAGGAUAUACAUAUCUCA”, the “apparent Kd” value stood at 211 nM under setting [1] and 79.5 nM under setting [2].

On to “UUGGACGUCGUAGGAUAUGUAGGAUAUUCCUACAUGAGGAUCACCCAUGUUGACAUGGAAGAAGGACAGAAGGACGAUAUCCAU”, for which the “apparent Kd” value stood at 289 nM under setting [1] and 5.01 nM under setting [2].

Consider “ACAAGAUCAGGAUAUACAUGAGGAUCACCCAUGUAUAUAAAAAAAAAACUUUCUUCAUGUAGAAGGGAUCUUGU”, for which the “apparent Kd” value runs as follows: under setting [3], 17.4 nM; under setting [4], 46 nM.

As for “ACAUGAGGAUCUCCCAUGUAAAAUUAGGAUAUAUAACUGCACAUGAGGAUCACCCAUGUUUUACCGUAGAAGGGAUAAAUAAUU”, the “apparent Kd” value worked out at 1010 nM under setting [1] and 567 nM under setting [2].

In the case of “CCGCAGUUAGGAUAUACAUGAGGAUCACCCAUGUGUCCAUCUGUAAUAAGACAGGAUAGUAGAAGGAACUGGCG”, the “apparent Kd” value is, setting by setting: under setting [3], 14.8 nM; under setting [4], 25.9 nM.

For “ACAUGAGGAUCACCCAUGUGAACAUAGGAUAUUGGUGAUCAGGCGUGUUAUACAGGAUAUGUCUGCGAGAAGGGUGCACGUUGC”, the “apparent Kd” value stood at 676 nM under setting [1] and 231 nM under setting [2].

For “AACAGUACAGGAUAUACAUGAGGAUCACCCAUGUGAUAAUUAAGUGGCGUACCACAAAGUAGAAGGGUACUGGA”, the “apparent Kd” value stood at 37.9 nM under setting [3] and 153 nM under setting [4].

For the sequence “ACGUCUUAGUAGAAGGGACAUCGGCUGGUAAGCAUCAUCUCCUUCUCACAUGAGGAUCACCCAUGUCAGGAUAUACUAAGAGUC”, the “apparent Kd” value is, setting by setting: under setting [3], 12.3 nM; under setting [4], 38.2 nM.

In general, apparent Kd refers to the concentration giving half-maximal binding under the conditions of the assay.
